pKi: −log10 of the molar value. Several values for one entry are separate records, joined by “and”; a condition that tells them apart may be missing. Identical values can stand only once.
Assays:
Adenosine receptor A1 [1] = biological target: T1, Adenosine receptor A1 (Rattus norvegicus, UniProt P25099); test: Displacement of [3H]DPCPX (with GTP) from Adenosine A1 receptor of rat cortical membrane
T1 sequence (P25099 whole entry): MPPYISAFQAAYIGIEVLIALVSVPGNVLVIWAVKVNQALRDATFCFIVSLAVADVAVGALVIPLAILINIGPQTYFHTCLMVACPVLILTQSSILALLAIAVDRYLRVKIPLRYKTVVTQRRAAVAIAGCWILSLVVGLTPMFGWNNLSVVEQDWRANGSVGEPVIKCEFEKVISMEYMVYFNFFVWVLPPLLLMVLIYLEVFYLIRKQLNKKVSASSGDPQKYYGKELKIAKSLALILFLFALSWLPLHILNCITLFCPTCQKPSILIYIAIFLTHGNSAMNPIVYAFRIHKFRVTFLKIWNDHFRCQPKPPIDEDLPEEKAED
Summary of the method: (§1)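 Rat cerebral cortex membranes, antagonist radioligand [3H]DPCPX, displacement run both with and without 1 mM GTP. Apparent Ki derived under each condition; their ratio gives the GTP shift. Two to three independent experiments, each in duplicate.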

Adenosine A2 receptor = Adenosine A2 receptor (Rattus norvegicus, UniProt P29276+P30543); test: Displacement of [3H]-CGS- 21680 from Adenosine A2 receptor of rat striatal membranes; type: cell membranes, Membrane
[2] = biological target: T2, Adenosine receptor A1 (Rattus norvegicus) (UniProt P25099); test: Relative affinities for rat Adenosine A1 receptor in the presence and absence of GTP
T2 sequence (whole entry): T1 sequence (P25099 whole entry)
Summary of the method: (§2)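 Rat cortical membranes. [3H]DPCPX displacement run with and without 1 mM GTP. The GTP shift is the ratio of apparent Ki with GTP to Ki without GTP. Data from two to three independent experiments, each in duplicate.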

Adenosine receptor A1 [3] = biological target: T1, Adenosine receptor A1; test: Displacement of [3H]DPCPX (without GTP) from Adenosine A1 receptor of rat cortical membrane; conditions: for pKi: read-out: Ki; summary of the method: as §1
Rattus norvegicus [4] = test: Maximum reduction heart rate of rat at a dose of 8.0 mg/kg; type: functional
Summary of the method: (§3)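 Adult male SPF Wistar rats (200-250 g), conscious, free-ranging, arterial catheter. 30 min accommodation, then 15 min baseline recording before i.v. infusion in 20% (v/v) DMSO/water. Arterial pressure and heart rate monitored continuously for 5.5 h. Vehicle-only controls; dosing 10:00-11:00 a.m. Maximum reduction from pre-administration level reported as mean ± SE.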

Rattus norvegicus [5] = test: Mean arterial pressure was recorded in conscious, normo tensive and unrestrained rats that received an intravenous infusion of drugs at a dose of 8 mg/kg; type: functional, Artery; summary of the method: as §3
Rattus norvegicus [6] = test: Effect on heart rate was measured after intravenous administration (8 mg/kg) in rat; type: functional; summary of the method: as §3
Rattus norvegicus [7] = test: Maximum reduction heart rate of rat at a dose of 4.8 mg/kg; type: functional
Summary of the method: (§4)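 Conscious, free-ranging, normotensive male SPF Wistar rats (200-250 g). Intravenous infusion in 20% (v/v) DMSO/water; vehicle-only controls. Arterial catheter; 30 min accommodation. Heart rate and arterial blood pressure recorded continuously from 15 min before dosing (baseline) through 5.5 h. Dosing done between 10:00 and 11:00 a.m. Values given as means ± SE.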

Rattus norvegicus [8] = test: Mean arterial pressure was recorded in conscious, normo tensive and unrestrained rats that received an intravenous infusion of drugs at a dose of 4.8 mg/kg; type: functional, Artery; summary of the method: as §4
Rattus norvegicus [9] = test: Effect on heart rate was measured after intravenous administration (4.8 mg/kg) in rat; type: functional; summary of the method: as §4
Rattus norvegicus [10] = test: Mean arterial pressure was recorded of conscious, normo tensive and unrestrained rats that received an intravenous infusion of drugs at a dose of 0.20 mg/kg; type: functional, Artery; conditions: dose 0.2 mg/kg; summary of the method: as §3
Rattus norvegicus [11] = test: Maximum reduction heart rate of ratat a dose of 0.20 mg/kg; type: functional; conditions: dose 0.2 mg/kg; summary of the method: as §3
Rattus norvegicus [12] = test: Maximum reduction heart rate of rat at a dose of 0.20 mg/kg; type: functional; conditions: dose 0.2 mg/kg; summary of the method: as §3
Adenosine receptor A1 [13] = biological target: T1, Adenosine receptor A1; test: Binding affinity for adenosine A1 receptor from rat cortical membrane using [3H]DPCPX without GTP; summary of the method: as §2

Structure (SMILES)	pKi (Adenosine receptor A1 [1])	Ki (Adenosine A2 receptor) [nM]	GTP shift [2]	pKi (Adenosine receptor A1 [3])	also measured
CNc1ncnc2c1nc(NC1CCCC1)n2[C@@H]1O[C@H](CO)[C@@H](O)[C@H]1O	4.80	101000	2.8	5.25	–
CCNc1ncnc2c1nc(NC1CCCC1)n2[C@@H]1O[C@H](CO)[C@@H](O)[C@H]1O	5.90	30200	4.1	6.51	–
CCCCNc1nc2c(N)ncnc2n1[C@@H]1O[C@H](CO)[C@@H](O)[C@H]1O	4.34	11500	4	–	–
CCCCNc1nc2c(NC3CCCC3)ncnc2n1C1O[C@H](CO)[C@@H](O)[C@H]1O (some centres not stated)	5.95	12400	2.3	6.30	Reduction (Rattus norvegicus [4]): 8% and 11%; MAP (Rattus norvegicus [5]): 94 mmHg; Heart rate (Rattus norvegicus [6]): 348 beats min-1
CCNc1nc2c(NC3CCCC3)ncnc2n1[C@@H]1O[C@H](CO)[C@@H](O)[C@H]1O	5.88	10100	2.8	6.33	Reduction (Rattus norvegicus [7]): 25% and 24%; MAP (Rattus norvegicus [8]): 100 mmHg; Heart rate (Rattus norvegicus [9]): 350 beats min-1
OC[C@H]1O[C@@H](n2cnc3c(NC4CCCC4)ncnc32)[C@H](O)[C@@H]1O [N6-CYCLOPENTYLADENOSINE]	–	580	–	–	MAP (Rattus norvegicus [10]): 109 mmHg; Reduction (Rattus norvegicus [11]): 54%; Heart rate (Rattus norvegicus [9]): 345 beats min-1; Reduction (Rattus norvegicus [12]): 54%
CCCCNc1ncnc2c1nc(NC1CCCC1)n2[C@@H]1O[C@H](CO)[C@@H](O)[C@H]1O	6.07	35300	1.1	6.12	–
CNc1nc2c(N)ncnc2n1[C@@H]1O[C@H](CO)[C@@H](O)[C@H]1O	4.73	1850	7.7	5.62	–
CCCNc1ncnc2c1nc(NC1CCCC1)n2C1O[C@H](CO)[C@@H](O)[C@H]1O (some centres not stated)	5.75	59400	1.1	5.80	–
CCNc1nc2c(N)ncnc2n1C1O[C@H](CO)[C@@H](O)[C@H]1O (some centres not stated)	4.62	3970	3.6	5.18	–
CCCNc1nc2c(N)ncnc2n1C1O[C@H](CO)[C@@H](O)[C@H]1O (some centres not stated)	4.46	4960	5.8	5.22	–
Nc1ncnc2c1nc(NC1CCCC1)n2C1O[C@H](CO)[C@@H](O)[C@H]1O (some centres not stated)	–	–	–	–	Ki (Adenosine receptor A1 [3]): Not Active
CNc1nc2c(NC3CCCC3)ncnc2n1[C@@H]1O[C@H](CO)[C@@H](O)[C@H]1O	6.01	20800	3.8	–	pKi (Adenosine receptor A1 [13]): 6.59; Reduction (Rattus norvegicus [7]): 34% and 50%; MAP (Rattus norvegicus [8]): 105 mmHg; Heart rate (Rattus norvegicus [9]): 334 beats min-1
CCCNc1nc2c(NC3CCCC3)ncnc2n1[C@@H]1O[C@H](CO)[C@@H](O)[C@H]1O	5.98	7670	3	6.46	Reduction (Rattus norvegicus [7]): 20% and 15%; MAP (Rattus norvegicus [8]): 90 mmHg; Heart rate (Rattus norvegicus [9]): 344 beats min-1
OC[C@H]1O[C@@H](n2c(NC3CCCC3)nc3c(NC4CCCC4)ncnc32)[C@H](O)[C@@H]1O	5.89	45500	1.2	5.96	Reduction (Rattus norvegicus [4]): 2% and 3%; MAP (Rattus norvegicus [5]): 94 mmHg; Heart rate (Rattus norvegicus [6]): 329 beats min-1

Source: ChEMBL document CHEMBL1129060, “N6,C8-distributed adenosine derivatives as partial agonists for adenosine A1 receptors” (J Med Chem, 1996)
